Structures are written as SMILES.

This assay addresses Insulin receptor (Homo sapiens, UniProt P06213). The experiment in a line: Activation of human insulin receptor tyrosine kinase (IRTK). Summed up: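 CHO cells stably transfected with human insulin receptor, plated 150 000 cells/well for 24 h, serum-starved 2 h, then exposed to compound 20 min at 37 °C. Lysate IR captured on anti-IR antibody wells (16 h, 4 °C), kinase reaction 40 min at 25 °C, radioactivity on phosphocellulose filters. Activity as % of maximal response to 100 nM insulin.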

Chain of Insulin receptor (P06213 28-758 limits assumed): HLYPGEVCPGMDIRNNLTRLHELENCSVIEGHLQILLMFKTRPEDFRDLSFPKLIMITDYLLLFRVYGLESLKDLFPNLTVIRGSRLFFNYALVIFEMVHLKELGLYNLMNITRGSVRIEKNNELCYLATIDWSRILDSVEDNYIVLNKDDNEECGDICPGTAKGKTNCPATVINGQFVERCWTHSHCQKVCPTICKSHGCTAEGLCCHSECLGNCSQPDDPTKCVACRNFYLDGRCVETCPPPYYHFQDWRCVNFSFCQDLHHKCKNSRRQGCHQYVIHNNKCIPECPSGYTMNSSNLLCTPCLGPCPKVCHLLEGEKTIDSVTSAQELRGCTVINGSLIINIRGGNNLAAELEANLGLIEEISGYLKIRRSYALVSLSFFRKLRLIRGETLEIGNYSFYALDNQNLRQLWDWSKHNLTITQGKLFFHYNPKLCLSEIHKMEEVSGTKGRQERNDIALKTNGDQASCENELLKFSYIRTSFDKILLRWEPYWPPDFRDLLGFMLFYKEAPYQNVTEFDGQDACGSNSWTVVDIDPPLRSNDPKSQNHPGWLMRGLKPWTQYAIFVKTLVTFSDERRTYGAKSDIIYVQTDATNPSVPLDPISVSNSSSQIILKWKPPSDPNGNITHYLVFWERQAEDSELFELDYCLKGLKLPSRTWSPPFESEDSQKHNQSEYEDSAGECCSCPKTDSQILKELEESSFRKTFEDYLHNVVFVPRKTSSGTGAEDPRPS
Chain of Insulin receptor (P06213 763-1382 limits assumed): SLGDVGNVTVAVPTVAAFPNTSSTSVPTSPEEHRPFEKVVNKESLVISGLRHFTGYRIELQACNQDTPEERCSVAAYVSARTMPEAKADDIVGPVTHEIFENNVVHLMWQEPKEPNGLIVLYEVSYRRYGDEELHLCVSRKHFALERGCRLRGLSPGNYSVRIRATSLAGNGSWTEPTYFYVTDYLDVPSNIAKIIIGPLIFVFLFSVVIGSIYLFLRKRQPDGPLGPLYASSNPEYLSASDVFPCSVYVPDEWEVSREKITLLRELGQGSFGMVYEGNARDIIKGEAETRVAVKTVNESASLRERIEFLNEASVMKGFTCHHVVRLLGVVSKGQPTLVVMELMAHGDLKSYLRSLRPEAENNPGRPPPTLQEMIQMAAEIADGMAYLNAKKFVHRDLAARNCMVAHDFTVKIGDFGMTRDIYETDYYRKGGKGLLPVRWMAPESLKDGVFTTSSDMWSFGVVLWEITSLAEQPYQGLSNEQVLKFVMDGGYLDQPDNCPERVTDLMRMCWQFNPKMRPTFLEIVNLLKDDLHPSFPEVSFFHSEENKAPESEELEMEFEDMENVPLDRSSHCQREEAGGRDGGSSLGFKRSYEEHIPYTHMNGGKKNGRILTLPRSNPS

Compound `Cn1cc(C2C(=O)C(=O)C(c3ccccc3)C(=O)C2=O)c2ccccc21` (configuration not stated) [2,5-Dihydroxy-3-(1-methyl-1H-indol-3-yl)-6-phenyl-[1,4]benzoquinone] yielded an EC50 of 300 nM. This lies in the sub-micromolar range.

For `O=C1C(=O)C(c2c[nH]c3ccccc23)C(=O)C(=O)C1c1ccccc1` (configuration not stated) [2,5-Dihydroxy-3-(1H-indol-3-yl)-6-phenyl-[1,4]benzoquinone], the EC50 stood at 300 nM.

A word on the EC50: it is the concentration that produces a half-maximal response. High values mean a need for much substance, low ones an effect from little substance.

For the origin of these results see BindingDB's records for doi:10.1021/jm000285q (Merck Research Laboratories, 2000).
